Where a SMILES comes first, the peptide text is derived from it. [ ]: non-standard residue; d: D form. Leu(5,5,5,5',5',5'-F6) = N[C@@H](CC(C(F)(F)F)C(F)(F)F)C(=O)O
Columns and labels:
Mus musculus = organism: Mus musculus; test: Toxicity in C57BL/6 mouse assessed as effect on body weight after 5 days; type: organism-based; conditions: in vivo, 120 h
[1] = Stability in presence of DPP4 assessed as peptide degradation after 24 hrs by HPLC; type: ADME
How it was run: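 Peptides (10 μM) incubated with DPP IV (20 units/L, activity calibrated on Gly-Pro-p-nitroanilide at 410 nm) in 50 mM Tris·HCl, 1 mM EDTA, pH 7.6, 37 °C, sampled over 200 min and up to 24 h. Samples were quenched in 0.2% TFA and run on C18 RP-HPLC (CH3CN/H2O/0.1% TFA, 230 nm). First-order k was fitted from ln[A] versus time, and fragments were identified by ESI-MS.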

| Compound | Activity (Mus musculus) | Stability [1] |
| --- | --- | --- |
| CC[C@H](C)[C@H](NC(=O)[C@H](Cc1ccccc1)NC(=O)[C@H](CCC(=O)O)NC(=O)[C@H](CCCCN)NC(=O)[C@H](C)NC(=O)[C@H](C)NC(=O)[C@H](CCC(N)=O)NC(=O)CNC(=O)[C@H](CCC(=O)O)NC(=O)[C@H](CC(C)C)NC(=O)[C@H](Cc1ccc(O)cc1)NC(=O)[C@H](CO)NC(=O)[C@H](CO)NC(=O)[C@@H](NC(=O)[C@H](CC(=O)O)NC(=O)[C@H](CO)NC(=O)[C@@H](NC(=O)[C@H](Cc1ccccc1)NC(=O)[C@@H](NC(=O)CNC(=O)[C@H](CCC(=O)O)NC(=O)[C@H](C)NC(=O)[C@@H](N)Cc1cnc[nH]1)[C@@H](C)O)[C@@H](C)O)C(C)C)C(=O)N[C@@H](C)C(=O)N[C@@H](Cc1c[nH]c2ccccc12)C(=O)N[C@@H](CC(C(F)(F)F)C(F)(F)F)C(=O)N[C@H](C(=O)N[C@@H](CCCCN)C(=O)NCC(=O)N[C@@H](CCCNC(=N)N)C(N)=O)C(C)C | Non-toxic | – |
| CC[C@H](C)[C@H](NC(=O)[C@H](Cc1ccccc1)NC(=O)[C@H](CCC(=O)O)NC(=O)[C@H](CCCCN)NC(=O)[C@H](C)NC(=O)[C@H](C)NC(=O)[C@H](CCC(N)=O)NC(=O)CNC(=O)[C@H](CCC(=O)O)NC(=O)[C@H](CC(C)C)NC(=O)[C@H](Cc1ccc(O)cc1)NC(=O)[C@H](CO)NC(=O)[C@H](CO)NC(=O)[C@@H](NC(=O)[C@H](CC(=O)O)NC(=O)[C@H](CO)NC(=O)[C@@H](NC(=O)[C@H](Cc1ccccc1)NC(=O)[C@@H](NC(=O)CNC(=O)[C@H](CCC(=O)O)NC(=O)[C@H](CC(C(F)(F)F)C(F)(F)F)NC(=O)[C@@H](N)Cc1cnc[nH]1)[C@@H](C)O)[C@@H](C)O)C(C)C)C(=O)N[C@@H](C)C(=O)N[C@@H](Cc1c[nH]c2ccccc12)C(=O)N[C@@H](CC(C)C)C(=O)N[C@H](C(=O)N[C@@H](CCCCN)C(=O)NCC(=O)N[C@@H](CCCNC(=N)N)C(N)=O)C(C)C | Non-toxic | Stable |
| CC[C@H](C)[C@H](NC(=O)[C@H](Cc1ccccc1)NC(=O)[C@H](CCC(=O)O)NC(=O)[C@H](CCCCN)NC(=O)[C@H](C)NC(=O)[C@H](C)NC(=O)[C@H](CCC(N)=O)NC(=O)CNC(=O)[C@H](CCC(=O)O)NC(=O)[C@H](CC(C)C)NC(=O)[C@H](Cc1ccc(O)cc1)NC(=O)[C@H](CO)NC(=O)[C@H](CO)NC(=O)[C@@H](NC(=O)[C@H](CC(=O)O)NC(=O)[C@H](CO)NC(=O)[C@@H](NC(=O)[C@H](Cc1ccccc1)NC(=O)[C@@H](NC(=O)[C@H](CC(C(F)(F)F)C(F)(F)F)NC(=O)[C@H](CCC(=O)O)NC(=O)[C@H](C)NC(=O)[C@@H](N)Cc1cnc[nH]1)[C@@H](C)O)[C@@H](C)O)C(C)C)C(=O)N[C@@H](C)C(=O)N[C@@H](Cc1c[nH]c2ccccc12)C(=O)N[C@@H](CC(C)C)C(=O)N[C@H](C(=O)N[C@@H](CCCCN)C(=O)NCC(=O)N[C@@H](CCCN=C(N)N)C(N)=O)C(C)C | Non-toxic | – |
| CC[C@H](C)[C@H](NC(=O)[C@H](Cc1ccccc1)NC(=O)[C@H](CCC(=O)O)NC(=O)[C@H](CCCCN)NC(=O)[C@H](C)NC(=O)[C@H](C)NC(=O)[C@H](CCC(N)=O)NC(=O)CNC(=O)[C@H](CCC(=O)O)NC(=O)[C@H](CC(C)C)NC(=O)[C@H](Cc1ccc(O)cc1)NC(=O)[C@H](CO)NC(=O)[C@H](CO)NC(=O)[C@@H](NC(=O)[C@H](CC(=O)O)NC(=O)[C@H](CO)NC(=O)[C@@H](NC(=O)[C@H](Cc1ccccc1)NC(=O)[C@@H](NC(=O)CNC(=O)[C@H](CC(C(F)(F)F)C(F)(F)F)NC(=O)[C@H](CC(C(F)(F)F)C(F)(F)F)NC(=O)[C@@H](N)Cc1cnc[nH]1)[C@@H](C)O)[C@@H](C)O)C(C)C)C(=O)N[C@@H](C)C(=O)N[C@@H](Cc1c[nH]c2ccccc12)C(=O)N[C@@H](CC(C)C)C(=O)N[C@H](C(=O)N[C@@H](CCCCN)C(=O)NCC(=O)N[C@@H](CCCNC(=N)N)C(N)=O)C(C)C | Non-toxic | Stable |
| CC[C@H](C)[C@H](NC(=O)[C@H](Cc1ccccc1)NC(=O)[C@H](CCC(=O)O)NC(=O)[C@H](CCCCN)NC(=O)[C@H](C)NC(=O)[C@H](C)NC(=O)[C@H](CCC(N)=O)NC(=O)CNC(=O)[C@H](CCC(=O)O)NC(=O)CNC(=O)[C@H](CC(C)C)NC(=O)[C@H](Cc1ccc(O)cc1)NC(=O)[C@H](CO)NC(=O)[C@H](CO)NC(=O)[C@@H](NC(=O)[C@H](CC(=O)O)NC(=O)[C@H](CO)NC(=O)[C@@H](NC(=O)[C@H](Cc1ccccc1)NC(=O)[C@@H](NC(=O)CNC(=O)[C@H](CC(C(F)(F)F)C(F)(F)F)NC(=O)[C@H](C)NC(=O)[C@@H](N)Cc1cnc[nH]1)[C@@H](C)O)[C@@H](C)O)C(C)C)C(=O)N[C@@H](C)C(=O)N[C@@H](Cc1c[nH]c2ccccc12)C(=O)N[C@@H](CC(C)C)C(=O)N[C@H](C(=O)N[C@@H](CCCCN)C(=O)NCC(=O)N[C@@H](CCCNC(=N)N)C(N)=O)C(C)C (H-HA[Leu(5,5,5,5',5',5'-F6)]GTFTSDVSSYLGEGQAAKEFIAWLVKGR-NH2) | Non-toxic | – |
| CC[C@H](C)[C@H](NC(=O)[C@H](CC(C(F)(F)F)C(F)(F)F)NC(=O)[C@H](CCC(=O)O)NC(=O)[C@H](CCCCN)NC(=O)[C@H](C)NC(=O)[C@H](C)NC(=O)[C@H](CCC(N)=O)NC(=O)CNC(=O)[C@H](CCC(=O)O)NC(=O)[C@H](CC(C)C)NC(=O)[C@H](Cc1ccc(O)cc1)NC(=O)[C@H](CO)NC(=O)[C@H](CO)NC(=O)[C@@H](NC(=O)[C@H](CC(=O)O)NC(=O)[C@H](CO)NC(=O)[C@@H](NC(=O)[C@H](Cc1ccccc1)NC(=O)[C@@H](NC(=O)CNC(=O)[C@H](CCC(=O)O)NC(=O)[C@H](C)NC(=O)[C@@H](N)Cc1cnc[nH]1)[C@@H](C)O)[C@@H](C)O)C(C)C)C(=O)N[C@@H](C)C(=O)N[C@@H](Cc1c[nH]c2ccccc12)C(=O)N[C@@H](CC(C)C)C(=O)N[C@H](C(=O)N[C@@H](CCCCN)C(=O)NCC(=O)N[C@@H](CCCN=C(N)N)C(=O)O)C(C)C | Non-toxic | – |
| CC(C)C[C@H](NC(=O)[C@H](Cc1ccc(O)cc1)NC(=O)[C@H](CO)NC(=O)[C@H](CO)NC(=O)[C@@H](NC(=O)[C@H](CC(=O)O)NC(=O)[C@H](CO)NC(=O)[C@@H](NC(=O)[C@H](Cc1ccccc1)NC(=O)[C@@H](NC(=O)CNC(=O)[C@H](CCC(=O)O)NC(=O)[C@H](C)NC(=O)[C@@H](N)Cc1cnc[nH]1)[C@@H](C)O)[C@@H](C)O)C(C)C)C(=O)N[C@@H](CCC(=O)O)C(=O)NCC(=O)N[C@@H](CCC(N)=O)C(=O)N[C@@H](C)C(=O)N[C@@H](C)C(=O)N[C@@H](CCCCN)C(=O)N[C@@H](CCC(=O)O)C(=O)N[C@@H](Cc1ccccc1)C(=O)N[C@@H](CC(C(F)(F)F)C(F)(F)F)C(=O)N[C@@H](C)C(=O)N[C@@H](Cc1c[nH]c2ccccc12)C(=O)N[C@@H](CC(C)C)C(=O)N[C@H](C(=O)N[C@@H](CCCCN)C(=O)NCC(=O)N[C@@H](CCCNC(=N)N)C(N)=O)C(C)C | Non-toxic | – |

Source: ChEMBL document CHEMBL1152280 (J Med Chem, 2008)
